The values below come from ChEMBL document CHEMBL4316638, “Bioactive Meroterpenoids and Isocoumarins from the Mangrove-Derived Fungus Penicillium sp. TGM112” (J Nat Prod, 2019).

In brackets after ≈: the same amount, converted by molar mass. Activity calls are given as the source filed them. No cut-off for these calls is given here.

One experiment deals with A549. The experiment in a line: Cytotoxicity against human A549 cells measured after 7 days by MTT assay. The experiment is classed as functional, cell-based. For orientation: Tetrazolium assays rely on reduction of a dye to a coloured formazan, in cell work by metabolically active cells.
Another experiment deals with Escherichia coli. The experiment in a line: Antibacterial activity against Escherichia coli ATCC 25922 by microplate assay. The experiment is classed as functional, organism-based.
The test system of a further experiment is RAW264.7. The experiment in a line: Inhibition of LPS-induced nitric oxide production in mouse RAW264.7 cells preincubated for 30 mins followed by LPS-stimulation and measured after 24 hrs by Griess assay. The experiment is classed as functional, cell-based. In outline: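 RAW264.7 macrophages seeded at 50 000 cells/well and grown 24 h, then exposed to compound for 30 min at 37 °C before LPS (100 ng/mL) co-incubation for 24 h. Nitrite in supernatant measured by Griess reagent (10 min mixing), absorbance 540 nm. Compounds from 10 mM DMSO stocks; final DMSO ≤0.1%. Dexamethasone positive control. Triplicate runs; IC50 calculated.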
In general terms: Griess reagent forms a coloured azo dye with nitrite.

Another experiment deals with HepG2. The experiment in a line: Cytotoxicity against human HepG2 cells measured after 7 days by MTT assay. The experiment is classed as functional, cell-based.
Another experiment relates to Helicoverpa armigera. The experiment is described as follows: Insecticidal activity against Helicoverpa armigera hubner measured every other day for 8 days starting from 2 days post dosing. The experiment is classed as functional, organism-based. A digest of the protocol:
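Neonate H. armigera larvae fed artificial diet dosed with serial dilutions of compound (1 mg/mL in DMSO) at 200, 100, 50, 25 and 12.5 μL/well in six-well plates; three groups of three larvae, 3 replicates per treatment. Held at 25 ± 1 °C, 80% relative humidity. Dead larvae counted on days 2, 4, 6, 8. DMSO negative, azadirachtin positive, plain diet blank controls.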

A further experiment concerns Vibrio parahaemolyticus. The experiment is described as follows: Antibacterial activity against Vibrio parahaemolyticus ATCC 17802 by microplate assay. The experiment is classed as functional, organism-based.
The test system of another experiment is Caenorhabditis elegans. The experiment is described as follows: Insecticidal activity against Caenorhabditis elegans measured at 12 […]. The experiment is classed as functional, organism-based. In outline: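 L1 C. elegans (30−40 worms/well) in S medium with E. coli OP50 and chloramphenicol, exposed to compound at 40, 20, 10, 5, 1 and 0 μg/mL diluted in filter-sterilized M-9; 3 replicates per treatment. Plates sealed, kept at 24 °C for 60 h in the dark; dead larvae counted at 12, 24, 36, 48, 60. M-9 negative control, levamisole 1 mg/mL positive control.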

For a further experiment, the system named is HeLa. The experiment is described as follows: Cytotoxicity against human HeLa cells measured after 7 days by MTT assay. The experiment is classed as functional, cell-based.
The test system of the next experiment is Bacillus cereus. The experiment is described as follows: Antibacterial activity against Bacillus cereus ATCC 11778 by microplate assay. The experiment is classed as functional, organism-based.
The next experiment relates to Vibrio alginolyticus. The experiment is described as follows: Antibacterial activity against Vibrio alginolyticus ATCC 17749 by microplate assay. The experiment is classed as functional, organism-based. The note with it: NBRC 15630 = ATCC 17749.
For experiment [1], the system named is Staphylococcus aureus. The experiment is described as follows: Antibacterial activity against Staphylococcus aureus ATCC 25923 by microplate assay. The experiment is classed as functional, organism-based.
Experiment [2] deals with Staphylococcus aureus. The experiment in a line: Antibacterial activity against methicillin-resistant Staphylococcus aureus ATCC 33591 by microplate assay. The experiment is classed as functional, organism-based. In outline:
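MRSA (ATCC 33591) was one strain in a panel of six pathogenic bacteria: four general and two marine Vibrio. Assayed by the microplate method, with ciprofloxacin as positive control.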

For the compound `C=C1[C@@]23C(=O)O[C@H](C)[C@@]2(O)C(=O)O[C@]1(C)[C@@H](O)C1=C(C)[C@]2(CCC(=O)OC2(C)C)CC[C@@]13C`, the outcome in the experiment on A549, with Escherichia coli, in the experiment with HepG2, in the experiment with Vibrio parahaemolyticus, with HeLa and in the experiment on Bacillus cereus was inactive. In addition, the result with Vibrio alginolyticus, with Staphylococcus aureus [1] and in the experiment on Staphylococcus aureus [2] was inactive. The inhibition entry in the experiment with RAW264.7 is “inactive”. Besides, the half-inhibitory concentration (IC50) in the experiment on Helicoverpa armigera was 100 µg/mL (≈ 217 µM). The same compound yielded an EC50 in the experiment on Caenorhabditis elegans of 19.5 µg/mL (≈ 42.3 µM).
Take `C=C1[C@@]23C(=O)O[C@H](C)[C@]24O[C@@]2(C(=C)[C@]5(C=CC(=O)OC5(C)C)C[C@@H](O)[C@]32C)[C@H](O)[C@@]1(C)OC4=O`: the result in the experiment on A549, in the experiment on Escherichia coli, in the experiment with HepG2, with Vibrio parahaemolyticus, in the experiment on HeLa and in the experiment on Bacillus cereus was inactive. For the same compound, the outcome in the experiment on Vibrio alginolyticus, in the experiment on Staphylococcus aureus [1] and in the experiment with Staphylococcus aureus [2] was inactive. Moreover, the inhibition entry with RAW264.7 was “inactive”. In the experiment on Helicoverpa armigera, this compound came in with a 50% inhibitory concentration (IC50) of 200 µg/mL (≈ 423 µM). Besides, the EC50 in the experiment with Caenorhabditis elegans was 9.9 µg/mL (≈ 21 µM).
In the case of `C=C1[C@@]23C(=O)O[C@H](C)[C@@]2(O)C(=O)O[C@]1(C)[C@@H](O)C1=C2COC4CC(=O)OC(C)(C)[C@@]24CC[C@@]13C` (some centres undefined), the outcome in the experiment on A549, with Escherichia coli, with HepG2, with Vibrio parahaemolyticus, with HeLa and in the experiment with Bacillus cereus was inactive. Also, the outcome in the experiment with Vibrio alginolyticus, with Staphylococcus aureus [1] and with Staphylococcus aureus [2] was inactive. The inhibition result in the experiment on RAW264.7 is “inactive”. In the experiment on Caenorhabditis elegans, this compound yielded a 50% effective concentration (EC50) of 19.1 µg/mL (≈ 40.3 µM).
Regarding `C=C1[C@]2(CCC(=O)OC2(C)C)C[C@@H](OC(=O)/C(C)=C\C)[C@]2(C)[C@]34C(=O)O[C@H](C)[C@]35O[C@]12[C@H](OC(C)=O)[C@@](C)(OC5=O)C4=O`, the outcome in the experiment on A549, with Escherichia coli, with HepG2, with Vibrio parahaemolyticus, in the experiment on HeLa and in the experiment with Bacillus cereus was inactive. In addition, the outcome with Vibrio alginolyticus, in the experiment with Staphylococcus aureus [1] and in the experiment with Staphylococcus aureus [2] was inactive. In addition, the inhibition entry with RAW264.7 is “inactive”. In addition, the half-inhibitory concentration (IC50) in the experiment with Helicoverpa armigera turned out to be 200 µg/mL (≈ 333 µM). This compound also gave an EC50 with Caenorhabditis elegans of 9.4 µg/mL (≈ 15.7 µM).
`C=C1[C@@]23C(=O)O[C@H](C)[C@]24O[C@@]2(C(=C)[C@]5(C=CC(=O)OC5(C)C)C[C@@H](O)[C@]32C)[C@H](OC(C)=O)[C@@]1(C)OC4=O`: the result with A549, with Escherichia coli, in the experiment on HepG2, in the experiment on Vibrio parahaemolyticus, in the experiment on HeLa and with Bacillus cereus was inactive. The result with Vibrio alginolyticus, with Staphylococcus aureus [1] and with Staphylococcus aureus [2] was inactive. Further, the inhibition entry in the experiment on RAW264.7 was “inactive”. This compound also came in with an EC50 in the experiment with Caenorhabditis elegans of 20.6 µg/mL (≈ 40 µM).
In the case of `C=C1[C@@]23C(=O)O[C@H](C)[C@]24O[C@@]2(C(=C)[C@]5(C=CC(=O)OC5(C)C)CC[C@]32C)[C@H](O)[C@@]1(C)OC4=O`, the outcome in the experiment with A549, in the experiment on Escherichia coli, in the experiment on HepG2, in the experiment on Vibrio parahaemolyticus, with HeLa and in the experiment on Bacillus cereus was inactive. Also, the outcome in the experiment on Vibrio alginolyticus, with Staphylococcus aureus [1] and in the experiment on Staphylococcus aureus [2] was inactive. Moreover, the inhibition result with RAW264.7 was “inactive”. Also, a half-maximal effect in the experiment with Caenorhabditis elegans (EC50) was put at 38.2 µg/mL (≈ 83.7 µM).

As usually defined, the IC50 is the concentration at which inhibition is half-maximal. Lower therefore signals greater potency in that assay. What is called EC50 is the midpoint of the concentration-response curve.
